# What was measured:
# PAI-1 = test: Immunohistochemistry: PAI-1 immunoreactive vessels; format: in vivo, rat; conditions: treatment 4h after MCAO, 24h; double immunostaining
# How it was run: (§1)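 Embolic-MCAO male Wistar rats were treated 4 h after stroke onset with one of three regimens: IV tPA (10 mg/kg) alone, tPA plus peptide (0.8 mg/kg/day, IA then SC pump), or saline (n=4–6). Rats were killed 24 h after treatment began. Frozen 8 μm coronal sections (bregma −0.4 to −1.4 mm) were immunostained, and immunoreactive vessels in ischemic brain were counted. One-way ANOVA with Hochberg adjustment was used.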
# p-Smad2/3 = test: Immunohistochemistry: p-Smads2/3 immunoreactive vessels; format: in vivo, rat; conditions: treatment 4h after MCAO, 24h; compared to the saline treatment
# How it was run: as §1
# [1] = system: rat model of embolic middle cerebral artery occlusion (MCAO); test: Incidence of gross hemorrhage on H&E stained coronal sections; format: in vivo; conditions: treatment started 4h after MCAO; H&E sections 7 days after MCAO
# How it was run: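 In embolic-MCAO male Wistar rats, treatment began 1 or 4 h after occlusion. The peptide was given at 0.8 mg/kg/day (IA for 2 h, then SC pump for 3 days), with or without IV tPA 10 mg/kg at 4 h. Rats were killed at day 7. Seven H&E coronal sections per animal were scored for blood visible to the unaided eye, expressed as group percentage. Fisher exact test was applied.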
# [2] = system: rat model of embolic middle cerebral artery occlusion (MCAO); test: MRI measurement of ischemic lesion; format: in vivo; conditions: treatment started 4h after MCAO; MRI at 1, 72 and 144 h after MCAO; n=10/group
# How it was run: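 Rats received IV tPA (10 mg/kg) alone or tPA plus peptide, starting 4 h after embolic MCAO. Imaging was done on a 7 T scanner with T2-weighted and diffusion-weighted images at 1, 72 and 144 h. Ischemic area was taken from the T2 map using a threshold of two SD above the contralateral hemisphere. Groups were compared by one-way ANOVA.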
# TGF-β1 = test: Immunohistochemistry: TGF-β1 immunoreactive vessels; format: in vivo, rat; conditions: treatment 4h after MCAO, 24h; compared to the saline treatment
# How it was run: as §1
# NF-κB (p65) = test: Immunohistochemistry: p65 immunoreactive vessels; format: in vivo, rat; conditions: treatment 4h after MCAO, 24h; ipsilateral hemisphere
# How it was run: as §1
substance,measurement,setting,value
tissue plasminogen activator [tPA],PAI-1 immunoreactive vessel density,PAI-1,further increased
same,density of p-Smads2/3 immunoreactive vessels,p-Smad2/3,failed to reduce the densities
same,incidence of gross hemorrhage,[1],38%
same,ischemic lesion by MRI (T2),[2],increased over 144h
same,density of TGF-β1 immunoreactive vessels,TGF-β1,failed to reduce the densities
same,p65 immunoreactive vessels,NF-κB (p65),augmented
